Laboratory results as given in PMC7161550 (British Journal of Pharmacology, 2020).
Values joined by “and” are separate entries in the source; they are usually repeats but may differ in a detail not shown here. Equal values may be shown once. Read-outs that look alike come from different tables or passages of the source.

Tests used:
[1] = molecular target: T1, rat brain fatty acid amide hydrolase (FAAH) (Rattus norvegicus, UniProt P97612); format: biochemical
T1 sequence (P97612 1-579): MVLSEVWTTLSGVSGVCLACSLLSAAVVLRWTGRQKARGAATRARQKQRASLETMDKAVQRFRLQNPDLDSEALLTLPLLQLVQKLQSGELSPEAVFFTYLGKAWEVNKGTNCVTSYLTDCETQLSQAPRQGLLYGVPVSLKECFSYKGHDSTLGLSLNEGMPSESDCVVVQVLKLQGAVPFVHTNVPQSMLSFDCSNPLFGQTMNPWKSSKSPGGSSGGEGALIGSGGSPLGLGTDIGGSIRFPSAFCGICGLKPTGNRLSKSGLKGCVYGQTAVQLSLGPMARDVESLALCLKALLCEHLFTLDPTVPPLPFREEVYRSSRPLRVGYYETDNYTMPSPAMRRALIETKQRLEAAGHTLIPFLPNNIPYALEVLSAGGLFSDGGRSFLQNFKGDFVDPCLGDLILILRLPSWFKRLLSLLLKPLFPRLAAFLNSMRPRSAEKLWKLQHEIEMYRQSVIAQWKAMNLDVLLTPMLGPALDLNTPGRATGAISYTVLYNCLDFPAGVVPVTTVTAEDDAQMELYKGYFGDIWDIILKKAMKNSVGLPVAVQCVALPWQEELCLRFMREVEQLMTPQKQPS
In short: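 Rat brain membranes from Wistar rats, 10 μg protein, in 1 mM EDTA, 10 mM Tris, pH 7.6. Test compound at 1 nM–10 μM, pre-incubated with enzyme 5–60 min, or reaction started with enzyme when not pre-incubated. Substrate 2 μM AEA + 5 nM 3H‑AEA + 0.1% fatty acid-free BSA, 30 min at room temperature with agitation. Charcoal stop; supernatant 3H‑ethanolamine counted. Blank and vehicle controls; IC50 from normalized variable-slope sigmoidal fit.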

[2] = molecular target: T2, rat brain fatty acid amide hydrolase (Rattus norvegicus, UniProt P97612); assay: FAAH progression curves, kinetic constants k obs and k inact/K I; format: biochemical; settings: inhibition of rat brain FAAH, 37°C
T2 sequence (P97612 1-579): T1 sequence (P97612 1-579)

[3] = molecular target: T3, mouse brain fatty acid amide hydrolase (FAAH) (Mus musculus, UniProt O08914); assay: Ex vivo FAAH activity in mouse brain after oral administration; settings: for ED50 [95% CI] Brain: 8 hr after oral administration
T3 sequence (O08914 1-579): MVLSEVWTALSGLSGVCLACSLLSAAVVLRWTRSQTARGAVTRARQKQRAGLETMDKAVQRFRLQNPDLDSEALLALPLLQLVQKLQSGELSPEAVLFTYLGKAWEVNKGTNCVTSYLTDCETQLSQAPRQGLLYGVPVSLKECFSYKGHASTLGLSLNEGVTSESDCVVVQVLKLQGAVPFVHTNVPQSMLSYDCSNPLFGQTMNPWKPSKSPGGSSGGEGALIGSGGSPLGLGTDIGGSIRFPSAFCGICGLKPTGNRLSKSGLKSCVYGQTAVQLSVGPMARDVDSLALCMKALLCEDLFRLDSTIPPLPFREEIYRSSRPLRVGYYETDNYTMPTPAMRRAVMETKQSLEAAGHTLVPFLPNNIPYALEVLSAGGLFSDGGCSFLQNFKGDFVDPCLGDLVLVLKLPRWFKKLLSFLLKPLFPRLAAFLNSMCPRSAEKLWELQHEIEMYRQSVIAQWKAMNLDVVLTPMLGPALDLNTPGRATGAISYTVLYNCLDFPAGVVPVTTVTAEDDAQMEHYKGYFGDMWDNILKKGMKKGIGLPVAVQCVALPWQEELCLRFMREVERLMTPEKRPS
In short: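 Liver and half-brain were collected into FAAH membrane buffer (3 mM MgCl2, 1 mM EDTA, 50 mM Tris HCl, pH 7.4) and stored at −20°C. Homogenates (15 μg protein brain, 5 μg liver) were pre-incubated 15 min at 37°C. AEA + 3H‑AEA + BSA was added for 10 min (brain) or 7 min (liver), then charcoal. Scintillation counting gave % remaining activity versus controls after blank subtraction.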

[4] = system: brain 2‐arachidonoylglycerol (2‐AG); assay: 2‐arachidonoylglycerol; format: in vivo; settings: mouse, 10 mg·kg^−1 p.o.
In short: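 Frozen brains were thawed at 4°C and weighed. Each sample was extracted with chloroform:MeOH (2:1) plus 0.1 M phosphate buffer, pH 5.6. Deuterated internal standards were spiked in: AEA‑d8, PEA‑d4 and OEA‑d2 for the fatty acid amides, and 2‑AG‑d8 for 2‑AG.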

[5] = format: in vivo; settings: rat, 10 mg·kg^−1 p.o.
CYP1A2 = CYP1A2 (Homo sapiens, UniProt P05177); assay: CYP inhibition, pooled human liver microsomes; format: in vitro ADME; settings: 0.33–99.2 μM, co‐ and pre‐incubation
In short: (§1)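 The rate of metabolite formation was measured; testosterone was one CYP3A4 substrate. Controls: solvent vehicle, enzyme-selective inhibitors, mechanism-based inhibitors. Analysis by HPLC with online radio-detection or LC/MS/MS.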

CYP2A6 = CYP2A6 (Homo sapiens, UniProt P11509); assay: CYP inhibition, pooled human liver microsomes; format: in vitro ADME; settings: 0.33–99.2 μM, co‐ and pre‐incubation
In short: as §1

CYP2D6 = CYP2D6 (Homo sapiens, UniProt P10635); assay: CYP inhibition, pooled human liver microsomes; format: in vitro ADME
In short: as §1

CYP3A4 = CYP3A4 (Homo sapiens, UniProt P08684); assay: CYP inhibition, pooled human liver microsomes; format: in vitro ADME
In short: as §1

human OATP1B1 = human OATP1B1 (Homo sapiens, UniProt Q9Y6L6); assay: Transporter inhibition, probe substrate accumulation; format: in vitro ADME; settings: 0.033–33.3 μM
In short: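 Inhibition of probe substrate accumulation in transfected cells: CHO‑K1 for OAT1 and OCT1; HEK293 for OAT3, OATP1B1 and OATP1B3; MDCKII for OCT2, MATE1 and MATE2‑K. Each transporter's activity was confirmed with a positive control substrate or inhibitor.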

[6] = human, 2017, cited from earlier work
[7] = Protein binding to cell homogenates; format: in vitro ADME; settings: 500 μg·ml^−1 of protein
[8] = pre‐incubation with BIA 10‐2474

Sequence of CYP3A4 (P08684 whole entry): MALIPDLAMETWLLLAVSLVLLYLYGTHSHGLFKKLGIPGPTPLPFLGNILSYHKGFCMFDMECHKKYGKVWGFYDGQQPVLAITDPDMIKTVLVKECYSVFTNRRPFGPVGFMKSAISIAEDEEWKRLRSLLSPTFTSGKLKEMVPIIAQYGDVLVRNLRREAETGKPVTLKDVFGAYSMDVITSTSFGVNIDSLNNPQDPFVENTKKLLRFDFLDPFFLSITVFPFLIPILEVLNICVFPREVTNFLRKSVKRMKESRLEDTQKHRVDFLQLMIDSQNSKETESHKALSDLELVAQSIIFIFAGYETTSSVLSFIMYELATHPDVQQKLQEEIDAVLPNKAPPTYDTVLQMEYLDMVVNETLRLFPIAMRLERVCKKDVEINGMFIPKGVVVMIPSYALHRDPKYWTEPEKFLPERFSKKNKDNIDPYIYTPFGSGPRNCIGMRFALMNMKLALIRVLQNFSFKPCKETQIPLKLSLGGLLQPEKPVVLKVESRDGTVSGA
Sequence of CYP2D6 (P10635 whole entry): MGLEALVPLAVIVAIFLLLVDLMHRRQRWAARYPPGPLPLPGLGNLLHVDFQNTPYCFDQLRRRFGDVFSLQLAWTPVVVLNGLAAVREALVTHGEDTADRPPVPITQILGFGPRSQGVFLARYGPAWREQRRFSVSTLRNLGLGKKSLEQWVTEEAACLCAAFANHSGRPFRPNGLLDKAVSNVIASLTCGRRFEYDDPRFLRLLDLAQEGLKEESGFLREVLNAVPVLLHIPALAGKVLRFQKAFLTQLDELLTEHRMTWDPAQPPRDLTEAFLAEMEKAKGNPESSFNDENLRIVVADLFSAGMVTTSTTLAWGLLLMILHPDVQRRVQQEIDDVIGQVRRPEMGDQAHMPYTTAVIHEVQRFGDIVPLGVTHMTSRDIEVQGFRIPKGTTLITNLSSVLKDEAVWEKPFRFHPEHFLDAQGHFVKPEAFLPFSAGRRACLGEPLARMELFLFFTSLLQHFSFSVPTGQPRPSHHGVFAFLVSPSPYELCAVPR
Sequence of CYP2A6 (P11509 whole entry): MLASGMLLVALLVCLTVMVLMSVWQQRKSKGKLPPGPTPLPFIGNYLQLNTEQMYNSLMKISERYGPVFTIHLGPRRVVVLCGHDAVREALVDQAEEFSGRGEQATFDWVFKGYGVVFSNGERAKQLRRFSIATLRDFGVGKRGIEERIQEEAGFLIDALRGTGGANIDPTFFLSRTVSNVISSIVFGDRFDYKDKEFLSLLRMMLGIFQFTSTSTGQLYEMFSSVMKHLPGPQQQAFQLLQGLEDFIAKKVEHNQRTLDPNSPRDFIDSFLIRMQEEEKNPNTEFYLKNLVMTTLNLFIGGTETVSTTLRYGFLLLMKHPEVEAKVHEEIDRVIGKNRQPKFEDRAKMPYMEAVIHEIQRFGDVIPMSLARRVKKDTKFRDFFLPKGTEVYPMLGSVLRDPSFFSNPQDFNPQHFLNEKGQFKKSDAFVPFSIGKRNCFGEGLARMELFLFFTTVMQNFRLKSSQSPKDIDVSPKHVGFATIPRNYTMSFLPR
Sequence of human OATP1B1 (Q9Y6L6 whole entry): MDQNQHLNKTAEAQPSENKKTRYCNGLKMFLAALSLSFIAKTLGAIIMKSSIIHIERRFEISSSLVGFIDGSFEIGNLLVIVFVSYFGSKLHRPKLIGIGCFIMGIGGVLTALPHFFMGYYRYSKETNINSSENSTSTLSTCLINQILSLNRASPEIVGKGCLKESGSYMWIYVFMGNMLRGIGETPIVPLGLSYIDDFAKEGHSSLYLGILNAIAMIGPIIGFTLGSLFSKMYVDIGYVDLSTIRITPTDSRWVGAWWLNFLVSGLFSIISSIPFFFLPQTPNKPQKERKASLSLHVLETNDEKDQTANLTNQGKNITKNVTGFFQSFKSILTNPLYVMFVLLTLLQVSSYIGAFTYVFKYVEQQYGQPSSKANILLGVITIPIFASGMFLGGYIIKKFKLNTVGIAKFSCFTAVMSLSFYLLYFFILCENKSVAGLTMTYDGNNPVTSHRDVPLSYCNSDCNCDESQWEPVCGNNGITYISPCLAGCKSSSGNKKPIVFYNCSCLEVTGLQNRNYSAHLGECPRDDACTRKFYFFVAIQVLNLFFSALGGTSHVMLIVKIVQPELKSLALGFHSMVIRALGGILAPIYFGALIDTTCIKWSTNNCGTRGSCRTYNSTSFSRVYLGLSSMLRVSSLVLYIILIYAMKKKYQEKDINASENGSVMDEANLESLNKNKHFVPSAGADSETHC
Sequence of CYP1A2 (P05177 whole entry): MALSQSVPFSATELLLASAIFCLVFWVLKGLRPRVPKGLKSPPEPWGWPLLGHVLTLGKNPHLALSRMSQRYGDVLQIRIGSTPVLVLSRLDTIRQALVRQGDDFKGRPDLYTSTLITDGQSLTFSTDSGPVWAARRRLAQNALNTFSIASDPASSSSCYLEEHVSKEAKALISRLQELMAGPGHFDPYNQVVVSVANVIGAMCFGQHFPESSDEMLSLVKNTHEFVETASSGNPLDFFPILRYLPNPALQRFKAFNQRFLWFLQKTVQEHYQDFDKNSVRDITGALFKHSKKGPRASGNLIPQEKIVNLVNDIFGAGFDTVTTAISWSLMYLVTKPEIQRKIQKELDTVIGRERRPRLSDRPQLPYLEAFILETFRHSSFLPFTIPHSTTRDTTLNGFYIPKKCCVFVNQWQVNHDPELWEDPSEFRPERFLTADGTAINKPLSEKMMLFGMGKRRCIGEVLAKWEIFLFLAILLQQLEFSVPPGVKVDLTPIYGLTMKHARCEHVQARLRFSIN

SMILES: CN(C(=O)n1cnc(-c2ccc[n+]([O-])c2)c1)C1CCCCC1 [BIA 10‐2474, 3‐(1‐(cyclohexyl (methyl)carbamoyl)‐1H‐imidazol‐4‐yl)pyridine 1‐oxide]
- IC50 ([1]; IC50 [95% CI], pre‐incubation 0 min): 1130 nM
- IC50 ([1]; IC50 [95% CI], pre‐incubation 5 min): 1180 nM
- IC50 ([1]; IC50 [95% CI], pre‐incubation 15 min): 626 nM
- IC50 ([1]; IC50 [95% CI], pre‐incubation 30 min): 424 nM
- IC50 ([1]; IC50 [95% CI], pre‐incubation 45 min): 360 nM
- IC50 ([1]; IC50 [95% CI], pre‐incubation 60 min): 398 nM
- IC50 ([1]; IC50 values over all pre‐incubation times, rat brain membranes): 360 to 1130 nM
- IC50 fold higher than those for JNJ‐42165279 ([1]; rat brain membranes): 2–4 fold
- k inact/K I [2]: 1,243 M·s^−1
- ED50 [95% CI] Brain ([3]; 480 min): 13.5 μg·kg^−1 and 13.5 [10.2, 17.7] μg·kg^−1
- inhibition at 0.1 mg/kg ([3]; po, read-out: maximal inhibition of brain FAAH): 91.4%
- brain 2‐AG level ([4]; 1 hr, vehicle 45.1 ± 7.9): 30.4 ± 11.7 µg/g
- brain 2‐AG level ([4]; 4 hr, vehicle 40.9 ± 3.4): 44.5 ± 4.9 µg/g
- brain 2‐AG level ([4]; 8 hr, vehicle 39.0 ± 13.2): 34.9 ± 7.7 µg/g
- brain 2‐AG level ([4]; 24 hr, vehicle 38.0 ± 5.7): 31.4 ± 9.4 µg/g
- level in all brain sections ([5]; 24 hr after acute and 24, 48 and 72 hr after chronic administration): < 50 ng·g^−1 of tissue
- brain levels, acute versus repeated oral administration ([5]; any brain region and time point): no significant differences
- inhibitory effect on CY1A2 (CYP1A2): did not exhibit any inhibitory effects
- inhibitory effect on CYP2A6 (CYP2A6): did not exhibit any inhibitory effects
- inhibition of CYP2D6 (CYP2D6; co‐incubation): minor inhibition
- inhibition of CYP2D6 (CYP2D6; [8]): no effect
- inhibitory effect on CYP3A4 [midazolam] (CYP3A4; 0.33–99.2 μM, co‐ and pre‐incubation): did not exhibit any inhibitory effects
- inhibition of CYP3A4 (testosterone as substrate) (CYP3A4; co‐incubation): minor inhibition
- inhibition of CYP3A4 (testosterone as substrate) (CYP3A4; [8]): no effect
- effect on OATP1B1‐mediated probe substrate accumulation (human OATP1B1): did not influence
- maximum plasma exposure in the clinic ([6]; 50 mg ref Rocha et al.): around 2 μM
- maximum plasma exposure in the clinic ([6]; 100 mg ref Rocha et al.): ~6 µM

SMILES: O=C(Nc1cccnn1)N1CCC(=Cc2cccc(Oc3ccc(C(F)(F)F)cn3)c2)CC1 [PF‐04457845]
- IC50 ([1]; read-out: IC50 [95% CI], pre‐incubation 0 min): 3.9 nM
- IC50 ([1]; read-out: IC50 [95% CI], pre‐incubation 5 min): 2.8 nM
- IC50 ([1]; read-out: IC50 [95% CI], pre‐incubation 15 min): 1.5 nM
- IC50 ([1]; read-out: IC50 [95% CI], pre‐incubation 30 min): 2.7 nM
- IC50 ([1]; read-out: IC50 [95% CI], pre‐incubation 45 min): 2.7 nM
- IC50 ([1]; read-out: IC50 [95% CI], pre‐incubation 60 min): 2 nM
- k inact/K I [2]: 167,333 M·s^−1
- mean % free fraction ± SD [7]: 28.0 ± 3.9%
- brain FAAH activity, % of control levels ([3]; 0.1 mg·kg^−1 p.o., 48 hr): 43.8%
- inhibition of cerebral FAAH, mean values ([3]; 0.1 mg·kg^−1 p.o., over 24 hr): above 88.7%
- ED50 [95% CI] Brain [3]: 4.3 [1.8, 9.9] μg·kg^−1
